CaV13 ICDI inh = Disruptors of the CACNA1D IQ motif to Ca2+-dependent inactivation inhibitor domain association, primary screening, Förster resonance energy transfer in intact living …; HEK cells, CFP/YFP FRET ICDI-IQ, plate reader, 10 min; percent FRET-ratio fall versus neutral wells; inhibition, % at 12.3 µM; actives 0.098% (n = 340,000);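 active means mean replicate inhibition of at least 30% and at least 1% of replicates passing that level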;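 further: 0% = median of the neutral control wells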
XiGFP reactiv = X-chromosome reactivation activator; XiGFP mouse fibroblasts, % GFP-positive cells imaging, 3 d; cells co-treated with 5-aza-dC sensitizer; scaled so ellipticine positive control = 100%; activation, % at 7.58 µM; actives 0.055% (n = 360,000); AID 743238;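 active means mean normalized replicate activation at least 10% and every replicate at or above 10%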;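 further: 0% = median of on-plate neutral control wells and 100% = ellipticine 6 µM median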
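System: XiGFP fibroblasts, SV40-immortalized. Medium: DMEM plus 5-aza-dC sensitizer. Doses: single point. Timing: 3 d treatment, 15 min room-temperature fixation. Control set: ellipticine 6 µM.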
FXN GAA850 act = frataxin GAA850 promoter activation; HEK293 lucGAA850 FXN promoter luciferase reporter, 24 h; percent of 10 µM SAHA response; activation, % at 6 µM; actives 0.56% (n = 360,000); AID 540364;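 active means activation above the average of all compounds screened plus 3 SD, cutoff fixed separately per campaign, cut at about 7.5% in these data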;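 further: 0% = DMSO wells and 100% = 10 µM SAHA wells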
GSIS activator = GLuc luminescence reporter in INS-1E cells, primary screen for activators of glucose-dependent secretion of insulin; activation, % at 16.6 µM; INS-1E GLuc reporter insulin secretion, 2-3 h; actives 0.61% (n = 370,000);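 active means lowest replicate activation of at least 40%, so every replicate reaches that level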;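 further: 0% = median of neutral control wells and 100% = median of IBMX positive control wells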
* = called active by the depositor. The list is not random: actives were taken first. Their share in the collection is about 1%.

Screening Cc1ccccc1C(=O)Nc1nnc(-c2ccc(C(C)(C)C)cc2)s1 returned CaV13 ICDI inh -5, XiGFP reactiv 0, FXN GAA850 act 2 and GSIS activator 137*.
For CCOCCCn1c(SCC(=O)NC2CCCCC2)nc2ccccc2c1=O the results were CaV13 ICDI inh -10, XiGFP reactiv 0, FXN GAA850 act 0 and GSIS activator 43*.
COc1ccc2nc(C)cc(Nc3ccc(C)cc3)c2c1 was read as CaV13 ICDI inh -3, XiGFP reactiv 0, FXN GAA850 act -2 and GSIS activator 7.
For COc1ccc(CCNC(=O)COC(=O)c2cncc(Br)c2)cc1OC the results were CaV13 ICDI inh -5, XiGFP reactiv 0, FXN GAA850 act 2 and GSIS activator 56*.
Screening CCOc1nc(NC(=O)NS(=O)(=O)Oc2ccccc2Cl)nc(-c2ccccc2)n1 returned CaV13 ICDI inh -6, FXN GAA850 act 4 and GSIS activator 60*.
For COc1ccc(CC(=O)NCCCCc2ccccc2)cc1OC the results were CaV13 ICDI inh 3, XiGFP reactiv 0, FXN GAA850 act -1 and GSIS activator -20.
Screening Cc1ccc(NS(=O)(=O)c2cc(C(=O)N3CCN(C)CC3)ccc2C)cc1 returned FXN GAA850 act -2.
CC(=O)NCCc1nc2ccccc2n1CCOc1cccc(C)c1 was read as CaV13 ICDI inh -16, XiGFP reactiv 0, FXN GAA850 act -2 and GSIS activator 59*.
`CC(NC(=O)COC(=O)c1ccccc1Nc1ccccc1)c1ccccc1` (configuration not stated) gave CaV13 ICDI inh -8, FXN GAA850 act -1 and GSIS activator 85*.
`c1cc(-c2ccc(CN3CCOCC3)cc2)n2ccnc2c1` gave CaV13 ICDI inh -6, XiGFP reactiv 0, FXN GAA850 act 3 and GSIS activator 20.
COc1ccc(C(O)c2nc(-c3ccc(OC)c(OC)c3)cs2)cc1 (configuration not stated) was read as CaV13 ICDI inh -10, XiGFP reactiv 0, FXN GAA850 act 3 and GSIS activator 66*.
Screening COc1ccc(N/C=C\C(=O)c2ccc(Br)cc2)cc1OC returned CaV13 ICDI inh -5, XiGFP reactiv 0, FXN GAA850 act 4 and GSIS activator 131*.
For COc1ccc(CNC(=O)CN2C(=O)NC3(CCCCCC3)C2=O)cc1 the results were CaV13 ICDI inh -5, XiGFP reactiv 0, FXN GAA850 act -1 and GSIS activator 62*.
For CC(C)OC(=O)c1nn2c(C(F)(F)F)cc(-c3ccc(Br)o3)nc2c1Br the results were CaV13 ICDI inh -13, FXN GAA850 act 0 and GSIS activator 157*.
Screening COc1ccccc1-c1ccc(C2[C@@H]3CN(Cc4cccc(F)c4)C[C@H]2N3)cc1 (some centres not stated) returned XiGFP reactiv 0 and GSIS activator -11.
`CCN(CC(O)CON=C1c2ccccc2-c2ccccc21)S(=O)(=O)c1ccc(Cl)cc1` (configuration not stated) gave CaV13 ICDI inh -6, XiGFP reactiv 0, FXN GAA850 act 3 and GSIS activator 3.
N#Cc1c(NCCCO)nc(NCc2ccccc2)c2c1CCN(Cc1ccccc1)C2 was read as CaV13 ICDI inh 32* and FXN GAA850 act 0.
Screening O=C(O)CNc1nc(-c2ccccc2)c2cc([N+](=O)[O-])ccc2n1 returned CaV13 ICDI inh -6, XiGFP reactiv 0, FXN GAA850 act 3 and GSIS activator 61*.
Screening Cc1c(C(=O)NCc2cccc([N+](=O)[O-])c2)sc(=O)n1Cc1ccc(F)cc1 returned CaV13 ICDI inh 8, XiGFP reactiv 0, FXN GAA850 act -3 and GSIS activator -31.
Nc1ccc2c(c1Cl)C(=O)c1ccc(N)c(Cl)c1C2=O was read as CaV13 ICDI inh -5, XiGFP reactiv 0, FXN GAA850 act 8.4* and GSIS activator 21.
For CCn1c(CNC(=O)c2cccc(C)c2)nnc1SCC(=O)N1CCOCC1 the results were CaV13 ICDI inh -8, XiGFP reactiv 0, FXN GAA850 act 1 and GSIS activator 44*.
CSc1nc(N2CCOCC2)c2sccc2n1 was read as CaV13 ICDI inh 13, XiGFP reactiv 0, FXN GAA850 act 3 and GSIS activator 76*.
Cn1c(=O)c(NC2CCCCC2)c2c3c(cccc31)C(=O)c1ccccc1-2 was read as CaV13 ICDI inh -13, XiGFP reactiv 116*, FXN GAA850 act 1 and GSIS activator 1.
For CCSc1ccc(C(=O)Nc2cccc(C)n2)cc1[N+](=O)[O-] the results were CaV13 ICDI inh -3, XiGFP reactiv 0, FXN GAA850 act 0 and GSIS activator 59*.
For CN(C)CCCn1c(=S)[nH]c2ccccc2c1=O the results were CaV13 ICDI inh 3, XiGFP reactiv 0, FXN GAA850 act 2 and GSIS activator -6.
`COc1ccc(C(=O)/C=C2\C(=O)Nc3ccc(Br)cc32)cc1` gave CaV13 ICDI inh -7, XiGFP reactiv 0, FXN GAA850 act 2 and GSIS activator 31.
For O=C(N/N=C/c1ccncc1)C1CC1(c1ccccc1)c1ccccc1 (configuration not stated) the results were CaV13 ICDI inh -14, XiGFP reactiv 0, FXN GAA850 act 0 and GSIS activator -12.
Cc1nn(C)c(C)c1CCC(=O)N1CCCC(C(=O)c2cccc(OC(C)C)c2)C1 (configuration not stated) was read as CaV13 ICDI inh -2, XiGFP reactiv 0, FXN GAA850 act 2 and GSIS activator 4.
O=C1Nc2ccccc2-n2nnnc2C1N1CCN(c2ccccn2)CC1 (configuration not stated) was read as CaV13 ICDI inh -14, XiGFP reactiv 1 and GSIS activator 101*.
OCc1nnc2c3ccccc3c(-c3ccccc3)nn12 was read as CaV13 ICDI inh -7, FXN GAA850 act 4 and GSIS activator 41*.
For CCCCN1C(=O)/C(=C/C=C2\SCCN2C)SC1=S the results were CaV13 ICDI inh -8, XiGFP reactiv 0, FXN GAA850 act 9.8* and GSIS activator 0.
For C[C@@H]1CN([C@@H](C)CO)C(=O)Cc2cc(NC(=O)Cn3cnnn3)ccc2O[C@H]1CN(C)S(=O)(=O)c1cccs1 the results were XiGFP reactiv 0 and GSIS activator -3.
`Cc1cccc(/C=N/NC(=O)c2cccc(NC(=O)c3ccccc3)c2)n1` gave CaV13 ICDI inh -3, XiGFP reactiv 0, FXN GAA850 act 1 and GSIS activator 18.
For O=C(c1ccco1)N(Cc1ccccc1)Cc1ccccn1 the results were CaV13 ICDI inh -6, XiGFP reactiv 0, FXN GAA850 act 0 and GSIS activator 46.
CN(C)C(=O)c1ccc(-c2ccc([C@@H]3[C@@H](C#N)N(C(=O)Cc4ccccn4)[C@H]3CO)cc2)cc1 was read as XiGFP reactiv 0 and GSIS activator -6.
Screening Cc1nnc(N2C(=O)C(O)=C(C(=O)c3ccco3)C2c2cccc([N+](=O)[O-])c2)s1 (configuration not stated) returned CaV13 ICDI inh -6, XiGFP reactiv 0, FXN GAA850 act 0 and GSIS activator 48*.
`NC(=NC(=O)c1cccc(C(F)(F)F)c1)c1ccc(C(F)(F)F)cn1` gave CaV13 ICDI inh -4, XiGFP reactiv 22*, FXN GAA850 act 1 and GSIS activator 0.
